In article PMC4855275 (Experimental & Molecular Medicine, 2016):
“Also recorded” adds a separate entry of the source.

What was measured:
Wt-PAK1 (full-length) = settings: reported; ref [11], [12]; cited from earlier work
PAK1^T423E [1] = target: T1, PAK1^T423E (Homo sapiens, UniProt Q13153, T423E); settings: reported; ref [11], [12]; cited from earlier work
PBD of PAK1 (Wt-PBD) = PBD of PAK1 (Wt-PBD) (Homo sapiens, UniProt Q13153); assay: SPR binding to immobilized GST-PBD; settings: Kd for the compound–PBD interaction, 25 °C, 1:1 Langmuir model
PBD of PAK1 (Wt-PBD), sequence (Q13153 67-150): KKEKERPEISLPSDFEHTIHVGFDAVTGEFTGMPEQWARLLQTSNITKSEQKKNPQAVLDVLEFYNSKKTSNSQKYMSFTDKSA
Method in brief: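 GST (reference) and wild-type GST-PBD amine-coupled to CM5 chips at about 10 000 RU. Runs at 25 °C in 10 mM HEPES, 150 mM NaCl, 0.005% P20, 0.4% DMSO, pH 7.4. Test compound injected at 12.5, 25, 50 or 100 μM, 20 μl min⁻¹. Kd taken as kd/ka from a 1:1 Langmuir fit. At least three independent experiments.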

PBD-LL (H83L/H86L) = PBD-LL (H83L/H86L) (Homo sapiens, UniProt Q13153, H83L/H86L); assay: SPR binding to mutated PBD; settings: 100 μM compound
PBD-LL (H83L/H86L), sequence (Q13153 67-150 H83L/H86L): as the sequence (Q13153 67-150) above, with H17L, H20L counted along it
Method in brief: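 GST-tagged wild-type or H83L/H86L PAK1 PBD was expressed in E. coli, purified on glutathione-Sepharose, and amine-coupled to CM5 chips (~10 000 RU), with GST as control. Test compound (100 μM) was flowed at 20 μl min⁻¹, 25 °C, in 10 mM HEPES, 150 mM NaCl, 0.005% P20, 0.4% DMSO, pH 7.4. Sensorgrams were representative of ≥3 independent experiments.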

PAK1^T423E [2] = target: T1, PAK1^T423E; assay: In vitro PAK1 assay with active PAK1; type: biochemical; settings: 0.5 h; 40 μM in Figure 3c
Method in brief: (§1)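 Preincubated with test compound or DMSO 0.5 h, 30 °C, then 5 μCi [γ-³²P]ATP 0.5 h, 30 °C. 15% SDS-PAGE; MBP phosphorylation read by autoradiography; total MBP immunoblot as loading control; ≥3 experiments.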

[3] = target: PAK1^T423E/LL (H83L/H86L) (Homo sapiens, UniProt Q13153, H83L/H86L/T423E); assay: In vitro kinase assay with LL mutant of active PAK1; type: biochemical; settings: 40 μM, 0.5 h
PAK1^T423E/LL (H83L/H86L), sequence (Q13153 whole entry H83L/H86L/T423E): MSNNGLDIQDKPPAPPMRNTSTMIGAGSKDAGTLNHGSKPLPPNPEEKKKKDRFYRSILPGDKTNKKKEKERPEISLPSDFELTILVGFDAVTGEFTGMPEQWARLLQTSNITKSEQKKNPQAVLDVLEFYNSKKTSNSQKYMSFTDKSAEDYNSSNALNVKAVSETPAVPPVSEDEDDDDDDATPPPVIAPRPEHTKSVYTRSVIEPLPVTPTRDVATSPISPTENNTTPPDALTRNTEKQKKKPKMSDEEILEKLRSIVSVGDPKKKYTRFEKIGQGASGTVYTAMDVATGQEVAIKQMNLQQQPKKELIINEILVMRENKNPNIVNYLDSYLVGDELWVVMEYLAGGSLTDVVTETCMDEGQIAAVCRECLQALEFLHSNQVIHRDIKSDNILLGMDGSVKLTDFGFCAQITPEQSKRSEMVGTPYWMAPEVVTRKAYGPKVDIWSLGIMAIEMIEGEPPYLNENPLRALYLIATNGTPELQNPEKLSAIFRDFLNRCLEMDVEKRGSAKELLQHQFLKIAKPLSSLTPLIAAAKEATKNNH
Method in brief: as §1

[4] = target: YFP-PBD and CFP-V12Cdc42 fusion proteins in HeLa cells (Homo sapiens, UniProt Q13153); assay: FRET analysis of V12Cdc42–PBD interaction in cells; type: cell-based; settings: 20 μM, 1.5 h
YFP-PBD and CFP-V12Cdc42 fusion proteins in HeLa cells, sequence (Q13153 67-150): as the sequence (Q13153 67-150) above
Method in brief: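 HeLa on poly-L-lysine-coated coverslips transfected with YFP-PBD and CFP-V12Cdc42 plasmids. At 12 h post-transfection, DMSO or 20 μM test compound applied and imaged over 1.5 h (ex 433 nm; em 475 nm CFP, 530 nm FRET). Background-subtracted FRET/CFP ratio used as efficiency, normalised to time zero = 1; 16 cells per compound.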

HeLa cells = assay: Cell viability / cytotoxicity; type: cell-based; settings: for Light-induced cytotoxicity: during FRET analysis
Method in brief: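 HeLa seeded at 2 × 10⁵ cells per ml. Test compound at 20 μM final for 2, 4, 6, 8 or 12 h at 37 °C. WST-8 then added (10% v/v final) for 2 h at 37 °C; absorbance read at 450 nm.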

[5] = target: myc-PAK1 (pT423) in HeLa cells (Homo sapiens, UniProt Q13153); assay: Sorbitol-induced PAK1 autophosphorylation in cells; type: cell-based; settings: 20 μM for 2 h, then 0.4 M sorbitol
myc-PAK1 (pT423) in HeLa cells, sequence (Q13153 whole entry): as the sequence (Q13153 whole entry H83L/H86L/T423E) above, with L83H, L86H, E423T counted along it
Method in brief: (§2)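 HeLa transfected (Lipofectamine, 24 h) with 2 μg myc-PAK1 or myc-PAK3 cDNA. Cells exposed to test compound 2 h, then 0.4 M sorbitol 0.5 h; lysed in HEPES/Triton buffer with NaF and vanadate. Immunoblotted with anti-phospho-group I PAK antibody (PAK1 T423; PAK3 T421); myc-PAK levels by anti-Myc; chemiluminescent detection; ≥3 experiments.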

[6] = target: myc-PAK3 (pT421) in HeLa cells (Homo sapiens, UniProt O75914); assay: Sorbitol-induced PAK3 autophosphorylation in cells; type: cell-based; settings: 20 μM for 2 h, then 0.4 M sorbitol
myc-PAK3 (pT421) in HeLa cells, sequence (O75914 1-544 isoform O75914-2): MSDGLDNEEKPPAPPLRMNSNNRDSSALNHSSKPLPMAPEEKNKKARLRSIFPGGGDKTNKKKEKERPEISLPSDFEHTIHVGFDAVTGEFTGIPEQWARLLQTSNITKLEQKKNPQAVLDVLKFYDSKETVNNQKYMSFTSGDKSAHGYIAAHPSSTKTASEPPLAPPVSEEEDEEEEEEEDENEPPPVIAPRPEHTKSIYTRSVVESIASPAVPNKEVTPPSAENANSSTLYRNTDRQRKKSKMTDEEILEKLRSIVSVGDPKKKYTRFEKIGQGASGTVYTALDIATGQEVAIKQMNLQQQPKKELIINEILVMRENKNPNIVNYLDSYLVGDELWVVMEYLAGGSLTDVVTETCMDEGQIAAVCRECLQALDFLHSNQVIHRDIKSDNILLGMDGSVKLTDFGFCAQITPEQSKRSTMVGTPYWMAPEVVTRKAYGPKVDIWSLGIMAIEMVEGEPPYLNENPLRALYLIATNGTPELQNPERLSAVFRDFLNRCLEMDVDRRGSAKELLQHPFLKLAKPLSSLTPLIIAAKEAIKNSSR
Method in brief: as §2

pMEK1^S298 in 293T cells = assay: MEK1 S298 phosphorylation downstream of PAK1; type: cell-based; settings: 293T cells with myc-PAK1 and GFP-V12Cdc42, 20 μM, 2 h
Method in brief: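 293T co-transfected with myc-PAK1 and GFP-V12Cdc42. After 24 h, test compound at 20 μM for 2 h. Lysates immunoblotted for pPAK1 T423 and pMEK S298; expressed proteins checked with anti-Myc and anti-GFP. Membranes blocked in 3% BSA/TBS-T, primary antibody 1 h RT, HRP secondary, chemiluminescence. At least three independent experiments.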

[7] = tested on: R1K3 (PAK1 CD replaced by PAK3 CD) in HeLa cells; assay: CD-swapping experiment, R1K3; type: cell-based; settings: 20 μM for 2 h, then 0.4 M sorbitol
full-length PAK1 = full-length PAK1 (Homo sapiens, UniProt Q13153); assay: In vitro inhibition of PAK family members, PAK1; type: biochemical; settings: 40 μM, with Cdc42•GTP
full-length PAK1, sequence (Q13153 whole entry): as the sequence (Q13153 whole entry H83L/H86L/T423E) above, with L83H, L86H, E423T counted along it

full-length PAK3 = full-length PAK3 (Homo sapiens, UniProt O75914); assay: In vitro inhibition of PAK family members, PAK3; type: biochemical; settings: 40 μM, with Cdc42•GTP
full-length PAK3, sequence (O75914 1-544 isoform O75914-2): as the sequence (O75914 1-544 isoform O75914-2) above

[8] = target: Cdc42–PBD interaction (PBD of PAK1) (Homo sapiens, UniProt Q13153); assay: ELISA of the Cdc42–PBD interaction; type: binding
Cdc42–PBD interaction (PBD of PAK1), sequence (Q13153 67-150): as the sequence (Q13153 67-150) above
Method in brief: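 Wells coated overnight at 4 °C with His-tagged PAK1 PBD (1 μg ml⁻¹) in carbonate–bicarbonate buffer, pH 9.6; TBS-T washes. GST-Cdc42 loaded with GTPγS (0.5 h, RT), then GST-Cdc42(GTPγS) (100 ng ml⁻¹) with test compound for 0.5 h RT and 1 h 37 °C. Bound Cdc42 detected with HRP-anti-GST (200 ng ml⁻¹, 1 h, 37 °C) and ABTS (pH 5.6, 15–30 min); stopped with 1% SDS; A405.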

Cdc42–PBD interaction = Cdc42–PBD interaction (Homo sapiens, UniProt Q13153); assay: SPR of Cdc42•GTP binding to immobilized PBD in presence of compound; settings: 10 µM compound
Cdc42–PBD interaction, sequence (Q13153 67-150): as above

T1 sequence (Q13153 whole entry T423E): as the sequence (Q13153 whole entry H83L/H86L/T423E) above, with L83H, L86H counted along it

Row | Structure (SMILES) | Inhibition of full-length PAK1 (MBP phosphorylation) (full-length PAK1) | Inhibitory activity on the Cdc42–PBD interaction [8] | Kd (PBD of PAK1 (Wt-PBD)) [µM] | Binding affinity to PBD-LL compared with Wt-PBD (PBD-LL (H83L/H86L)) | PAK1 autophosphorylation (pT423) [5] | Inhibition of sorbitol-activated R1K3 [7] | Interference with the Cdc42–PBD interaction (Cdc42–PBD interaction) | Light-induced cytotoxicity (HeLa cells) | also measured
1 | Oc1ccc2ccccc2c1SSc1c(O)ccc2ccccc12 [IPA-3, 2,2′-dihydroxy-1,10-dinaphthyldisulfide] | – | – | – | – | – | – | – | – | Inhibition of Cdc42-dependent activation of wild-type group I PAKs (Wt-PAK1 (full-length)): effectively inhibit; Susceptibility of PAK1^T423E to inhibition (PAK1^T423E [1]): not susceptible to inhibition
2 | O=C1C=CC(=O)c2ccccc21 [compound 7, 1,4-naphthoquinone] | suppressed the activities of both PAK1 and PAK3 to a similar degree | – | < 7 | significantly reduced (to approximately half of those for Wt-PBD binding) | greatly suppressed; also recorded: almost completely inhibited | almost completely inhibited | – | – | MBP phosphorylation by PAK1^T423E (PAK1^T423E [2]): markedly suppressed; Inhibitory effect on PAK1^T423E/LL [3]: little inhibitory effect; FRET efficiency [4]: decreased; Cytotoxicity (HeLa cells; HeLa cells, 20 μM): no significant cytotoxicity; PAK3 autophosphorylation (pT421) [6]: greatly suppressed; also recorded: specifically inhibited; pMEK1^S298 levels (pMEK1^S298 in 293T cells): markedly decreased; Inhibition of full-length PAK3 (MBP phosphorylation) (full-length PAK3): suppressed the activities of both PAK1 and PAK3 to a similar degree
3 | COC(=O)C1=CC(=O)c2ccccc2C1=O [compound 8, 2-methoxycarbonyl-1,4-naphthoquinone] | – | high inhibitory activities | < 7 | significantly reduced (to approximately half of those for Wt-PBD binding) | – | – | – | – | –

The next lines start with results.

Row | Inhibition of full-length PAK1 (MBP phosphorylation) (full-length PAK1) | Inhibitory activity on the Cdc42–PBD interaction [8] | Structure (SMILES) | Kd (PBD of PAK1 (Wt-PBD)) [µM] | Binding affinity to PBD-LL compared with Wt-PBD (PBD-LL (H83L/H86L)) | PAK1 autophosphorylation (pT423) [5] | Inhibition of sorbitol-activated R1K3 [7] | Interference with the Cdc42–PBD interaction (Cdc42–PBD interaction) | Light-induced cytotoxicity (HeLa cells) | also measured
4 | selective inhibition of PAK1 | high inhibitory activities | O=C1C=C(Br)C(=O)c2ccccc21 [compound 13, 2-Bromo-1,4-NQ] | – | – | only weakly suppressed | – | effectively interfered with the Cdc42–PBD interaction | light-induced cytotoxicity | –
5 | selective inhibition of PAK1 | high inhibitory activities | O=C1C=C(Cl)C(=O)c2ccccc21 [compound 14, 2-Chloro-1,4-NQ] | – | – | greatly suppressed; also recorded: almost completely inhibited | almost completely inhibited | effectively interfered with the Cdc42–PBD interaction | light-induced cytotoxicity | –
